18 molecules from ChEMBL document CHEMBL1148747, “Structure-activity relationship studies of spinorphin as a potent and selective human P2X(3) receptor antagonist” (J Med Chem, 2007) can be followed below.

Assay [1] deals with T1, P2X purinoceptor 1 (Mus musculus) (UniProt P51576).
T1 sequence (whole entry): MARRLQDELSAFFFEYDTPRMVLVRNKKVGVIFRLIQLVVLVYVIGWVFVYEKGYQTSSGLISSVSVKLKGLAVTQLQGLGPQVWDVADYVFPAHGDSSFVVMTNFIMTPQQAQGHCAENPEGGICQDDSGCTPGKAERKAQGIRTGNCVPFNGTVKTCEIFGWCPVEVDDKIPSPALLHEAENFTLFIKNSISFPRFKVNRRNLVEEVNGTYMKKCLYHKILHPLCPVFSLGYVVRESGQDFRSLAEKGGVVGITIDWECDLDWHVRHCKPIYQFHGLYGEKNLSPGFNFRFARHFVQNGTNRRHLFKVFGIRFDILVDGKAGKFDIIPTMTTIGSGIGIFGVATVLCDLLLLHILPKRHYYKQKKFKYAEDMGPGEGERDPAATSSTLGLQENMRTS
The assay can be described thus: Antagonist activity at mouse recombinant P2X1 receptor expressed in Xenopus oocytes assessed as inhibition of ATP-induced ion current at 10 uM by two electrode voltage clamping technique. To be noted: Oocyte. Format: functional, cell-based. The gist of the method:
(§1)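 Defolliculated Xenopus oocytes injected with receptor cRNA (40 nL, 1 µg/mL). Incubated 24 h at 18 °C in Barth's solution, then kept at 4 °C for up to 12 days. Two-electrode voltage clamp at Vh -90 mV in Ringer's solution (Ba2+, pH 7.5, 18 °C). Peptide applied 20 min before 2 µM ATP; current inhibition measured against ATP-alone control; n = 4.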

Assay [2] concerns the target T2, P2X purinoceptor 7 (Homo sapiens) (UniProt Q99572).
T2 sequence (whole entry): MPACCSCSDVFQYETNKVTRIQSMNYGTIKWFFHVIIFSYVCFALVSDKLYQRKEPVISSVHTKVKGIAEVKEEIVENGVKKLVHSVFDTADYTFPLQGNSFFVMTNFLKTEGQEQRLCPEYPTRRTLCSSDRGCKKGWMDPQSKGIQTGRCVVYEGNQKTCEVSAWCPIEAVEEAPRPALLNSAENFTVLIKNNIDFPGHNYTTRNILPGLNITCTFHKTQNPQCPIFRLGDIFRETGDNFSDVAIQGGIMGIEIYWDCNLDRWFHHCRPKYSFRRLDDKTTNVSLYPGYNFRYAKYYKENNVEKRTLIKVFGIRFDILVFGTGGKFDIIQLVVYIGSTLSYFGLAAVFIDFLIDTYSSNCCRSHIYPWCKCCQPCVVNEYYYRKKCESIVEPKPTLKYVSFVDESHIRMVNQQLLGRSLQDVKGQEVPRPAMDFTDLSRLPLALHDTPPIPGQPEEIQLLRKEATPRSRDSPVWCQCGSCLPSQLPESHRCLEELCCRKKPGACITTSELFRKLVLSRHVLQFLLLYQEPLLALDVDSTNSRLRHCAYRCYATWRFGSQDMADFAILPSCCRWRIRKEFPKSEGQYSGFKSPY
The experiment in a line: Antagonist activity at human recombinant P2X7 receptor expressed in HEK293 cells assessed as BzATP-induced ethidium accumulation at 10 uM. Format: functional, cell-based. The gist of the method: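 HEK293 cells expressing human P2X7, grown in DMEM with 10% FBS. Cells resuspended in HEPES/KCl/glucose/EDTA buffer (pH 7.4) with 100 µM ethidium bromide, 2 × 10^5 cells/well. 6 µM BzATP given together with 10 µM compound, no preincubation. After 120 min at 37 °C, ethidium fluorescence read (ex 530/em 590 nm). Mean ± SEM, n = 3.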

Assay [3] concerns the target T3, P2X purinoceptor 3 (Homo sapiens) (UniProt P56373).
T3 sequence (whole entry): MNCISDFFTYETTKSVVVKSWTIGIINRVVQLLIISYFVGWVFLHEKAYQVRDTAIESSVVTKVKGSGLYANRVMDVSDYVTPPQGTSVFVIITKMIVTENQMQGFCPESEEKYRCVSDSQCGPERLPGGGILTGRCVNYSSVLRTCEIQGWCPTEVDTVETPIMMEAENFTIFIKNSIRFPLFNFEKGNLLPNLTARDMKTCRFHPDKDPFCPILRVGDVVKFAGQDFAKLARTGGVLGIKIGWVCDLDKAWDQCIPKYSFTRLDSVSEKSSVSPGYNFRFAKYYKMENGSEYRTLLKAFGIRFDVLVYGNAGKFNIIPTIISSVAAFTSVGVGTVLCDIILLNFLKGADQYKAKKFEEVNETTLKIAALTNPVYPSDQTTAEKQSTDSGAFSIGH
The assay can be described thus: Antagonist activity at human recombinant P2X3 receptor expressed in Xenopus oocytes assessed as inhibition of ATP-induced ion current at 10 uM by two electrode voltage clamping technique. Format: functional, cell-based. The note with it: Oocyte. In outline: as §1

Assay [4] has as its target T3, P2X purinoceptor 3 (Homo sapiens). The assay can be described thus: Antagonist activity at human recombinant P2X3 receptor expressed in Xenopus oocytes assessed as inhibition of ATP-induced ion current at 100 nM by two electrode voltage clamping technique. The note with it: Oocyte.
For assay [5], the target named is T4, P2X purinoceptor 3 (Homo sapiens, UniProt P56373).
T4 sequence (P56373 whole entry): T3 sequence (whole entry)
The assay can be described thus: Antagonist activity at human P2X3 receptor expressed in Xenopus oocytes assessed as inhibition of ATP-induced ion current by two electrode voltage clamping technique. Format: functional, cell-based, Oocyte. The gist of the method:
as §1

The target in assay [6] is T1, P2X purinoceptor 1 (Mus musculus). The experiment in a line: Antagonist activity at mouse recombinant P2X1 receptor expressed in Xenopus oocytes assessed as inhibition of ATP-induced ion current at 100 nM by two electrode voltage clamping technique. To be noted: Oocyte.
Assay [7] addresses T4, P2X purinoceptor 3. The assay can be described thus: Antagonist activity at human recombinant P2X3 receptor expressed in Xenopus oocytes assessed as inhibition of ATP-induced ion current in presence of 20 nM LVVYPWA peptide by two electrode voltage clamping technique. Type of assay: functional, cell-based, Oocyte.

Calls of active or inactive are those of the source. The rule behind the calls is not given here. Residues, ends and D or L forms follow the SMILES beside them.

Take `CC(C)C[C@@H](NC(=O)[C@H](NC(=O)[C@H](NC(=O)[C@@H](Cc1ccc(O)cc1)NC(=O)[C@H]1CCCN1C(=O)[C@@H](Cc1c[nH]c2ccccc12)NC(=O)[C@H](N)[C@@H](C)O)C(C)C)C(C)C)C(=O)O`: in assay [1], the inhibition was determined as 15.5%. In assay [2], the outcome was inactive.
Consider `C[C@@H](O)[C@H](NC(=O)[C@H](Cc1c[nH]c2ccccc12)NC(=O)[C@@H]1CCCN1)C(=O)O` (H-Pro-Trp-Thr-OH), for which the inhibition in assay [3] turned out to be 32.7%.
On the same count and under the same terms, the figure for `N[C@@H](Cc1ccc(O)cc1)C(=O)N1CCC[C@H]1C(=O)N[C@@H](Cc1c[nH]c2ccccc12)C(=O)O` (H-Tyr-Pro-Trp-OH) is 15.6%.
For the molecule `CC(C)[C@H](N)C(=O)N[C@@H](Cc1ccc(O)cc1)C(=O)N1CCC[C@H]1C(=O)N[C@@H](Cc1c[nH]c2ccccc12)C(=O)O` (H-VYPW-OH), in assay [3], the result was inactive.
In the case of `CC(C)[C@H](N)C(=O)N[C@@H](Cc1ccc(O)cc1)C(=O)N1CCC[C@H]1C(=O)O` (H-Val-Tyr-Pro-OH), the inhibition in assay [3] was 16.2%.
For `C[C@@H](O)[C@H](NC(=O)[C@H](Cc1c[nH]c2ccccc12)NC(=O)[C@@H]1CCCN1C(=O)[C@@H](N)Cc1ccc(O)cc1)C(=O)O` (H-YPWT-OH), the inhibition in assay [3] was determined as 13.3%.
In the case of `CC(C)[C@@H]1NC(=O)[C@H](C)NC(=O)[C@H]([C@@H](C)O)NC(=O)[C@H](Cc2c[nH]c3ccccc23)NC(=O)[C@@H]2CCCN2C(=O)[C@H](Cc2ccc(O)cc2)NC(=O)[C@H](C(C)C)NC1=O` (HELM PEPTIDE1{A.V.V.Y.P.W.T}$PEPTIDE1,PEPTIDE1,1:R1-7:R2$$$V2.0), the inhibition in assay [1] was determined as 6.4%; in assay [4], 11.4%. In addition, the result in assay [2] was inactive.
For the molecule `CC(C)C[C@@H]1NC(=O)[C@H]([C@@H](C)O)NC(=O)[C@H](Cc2c[nH]c3ccccc23)NC(=O)[C@@H]2CCCN2C(=O)[C@H](Cc2ccc(O)cc2)NC(=O)[C@H](C(C)C)NC(=O)[C@H](C(C)C)NC1=O` (HELM PEPTIDE1{L.V.V.Y.P.W.T}$PEPTIDE1,PEPTIDE1,1:R1-7:R2$$$V2.0), the inhibition in assay [1] came out at 11.5%; in assay [2] it was 8.8%; in assay [4], 36.3%. Further, the half-inhibitory concentration (IC50) on P2X purinoceptor 3 [5] was 82.4 nM.
As to `Cc1nc(/N=N/c2cc(S(=O)(=O)O)ccc2S(=O)(=O)O)c(COP(=O)(O)O)c(C=O)c1O` [ISOPPADS], the IC50 on P2X purinoceptor 3 [5] stood at 108 nM. The results for the inhibition in assay [6] and in assay [4] were 64.2% and 48.3%, respectively.
With H-AVVYPWT-OH, the result in assay [1] and in assay [2] was inactive. For the same molecule, the IC50 on P2X purinoceptor 3 [5] stood at 14.3 nM. In addition, the inhibition in assay [4] stood at 82.5%.
On to H-LAVYPWT-OH, for which the results for the inhibition in assay [1], in assay [2] and in assay [4] were 8.1%, 7.6% and 48.4%, respectively. Besides, on P2X purinoceptor 3 [5], the IC50 amounted to 32.4 nM.
As for H-LVAYPWT-OH, the outcome in assay [1] and in assay [2] was inactive. Moreover, the inhibition in assay [4] is 53.4%.
As for H-LVVAPWT-OH, the outcome in assay [1] and in assay [2] was inactive. Also, the inhibition in assay [4] turned out to be 52.3%.
As to H-LVVYAWT-OH, the result in assay [1] and in assay [2] was inactive. In assay [4], the inhibition came out at 12.9%.
Consider H-LVVYPAT-OH, for which the inhibition is 4.2% in assay [1], 16.7% in assay [2] and 17% in assay [4].
As to H-LVVYPWT-OH [SPINORPHIN], the IC50 on P2X purinoceptor 3 [7] was 0.0481 nM; on P2X purinoceptor 3 [5], 0.0083 nM. For the same molecule, the inhibition amounted to 7.4% in assay [1], 8.3% in assay [2] and 67.2% in assay [4].
For H-VVYPWT-OH, in assay [3], the inhibition is 29.3%.
Consider H-VYPWT-OH, for which the outcome in assay [3] was inactive.
